Published values collected from several papers.
Each line is one published result; the experiments were not run side by side. pIC50: −log10 of the molar value. In brackets after ≈: the same amount, converted by molar mass.
Organism: Enterococcus faecalis

For CC(C)CCCCCCCCCCCCCCc1cc(O)cc(O)c1, the pIC50 was 4.77 (microbial growth; ATCC29212).
The MIC of CCCCCCCCCCCCCCCC(=O)NS(=O)(=O)Oc1ccc(C)cc1 is reported as 12.5 µg/mL (≈ 29.4 µM) (microbial growth, broth dilution; ATCC33186).
For CC1(C)S[C@@H]2[C@H](NC(=O)COc3ccccc3)C(=O)N2[C@H]1C(=O)O, the MBC was > 128 µg/mL (microbial killing; drug-resistant strain, clinical isolate).
With COc1ccc(OS(=O)(=O)NC(=O)CCCCc2ccccc2)cc1 the MIC was > 200 µg/mL (microbial growth; ATCC33186).
CC1(C)S[C@@H]2[C@H](NC(=O)[C@H](N)c3ccccc3)C(=O)N2[C@H]1C(=O)O has an inhibition zone of 28 mm (microbial growth, well diffusion; ATCC51299; 60000 µg/mL).
With CCC(CCCCCCCCCCc1cc(O)cc(O)c1)C(C)C (stereo not shown) the pIC50 was 5.03 (microbial growth; ATCC29212).
CCCCCCCCCCCCCCCC(=O)NS(=O)(=O)OC1CCN(C(=O)OC(C)(C)C)CC1 has an MIC of 25 µg/mL (≈ 48.2 µM) (microbial growth, broth dilution; ATCC33186).
CCCCCCCCCCCC(=O)NP(=O)(O)O gave an MIC of 200 µg/mL (≈ 716 µM) (microbial growth; ATCC33186).
The pIC50 of CC(C)CCCCCCCCCCCCc1cc(O)cc(O)c1 is reported as 4.09 (microbial growth; ATCC29212).
O=C(CCCCCCCCCCOc1ccccc1)NP(=O)(O)O gave an MIC of 100 µg/mL (≈ 280 µM) (microbial growth; ATCC33186).
With COc1ccc(CNO)c(C)c1 the MIC50 was < 80 µg/mL (microbial growth; ATCC19433; 8 h).
With CCCCCCCCCCCCCCCC(=O)NS(=O)(=O)Oc1ccc(OC)cc1 the MIC was > 200 µg/mL (microbial growth; ATCC33186).
CC(C)(O/N=C(\C(=O)N[C@@H]1C(=O)N2C(C(=O)[O-])=C(C[n+]3ccccc3)CS[C@H]12)c1csc(N)n1)C(=O)O has an MBC of > 128 µg/mL (microbial killing; drug-resistant strain, clinical isolate).
